Compounds with a hit are over-represented: about 0.28% of the library has one in this group of screens.
TNAP act hiacc: TNAP (human) activation, high acceptor. P05186. purified TNAP, CDP-star luminescence, 1 M DEA, 30 min; hits give high values; 0 = EDTA background, 1 = DMSO-only activity. activation factor at 20 µM. 200,000 tested, under 10 active;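 active = activation factor at least 2 at 20 µM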
Target sequence (P05186 whole entry, looked up): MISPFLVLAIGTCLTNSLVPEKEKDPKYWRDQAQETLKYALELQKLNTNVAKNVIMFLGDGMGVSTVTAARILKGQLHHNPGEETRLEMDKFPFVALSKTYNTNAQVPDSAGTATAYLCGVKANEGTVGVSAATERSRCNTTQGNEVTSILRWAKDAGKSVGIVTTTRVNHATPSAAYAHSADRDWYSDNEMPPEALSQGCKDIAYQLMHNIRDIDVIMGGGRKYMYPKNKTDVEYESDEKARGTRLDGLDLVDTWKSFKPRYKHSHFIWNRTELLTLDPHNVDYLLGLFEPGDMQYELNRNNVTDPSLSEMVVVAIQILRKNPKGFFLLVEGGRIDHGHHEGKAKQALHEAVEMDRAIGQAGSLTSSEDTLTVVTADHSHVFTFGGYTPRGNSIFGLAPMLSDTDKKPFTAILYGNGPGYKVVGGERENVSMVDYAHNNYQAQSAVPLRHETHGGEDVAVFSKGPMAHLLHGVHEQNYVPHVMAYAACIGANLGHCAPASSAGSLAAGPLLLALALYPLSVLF
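system = human TNAP | amount = enzyme diluted 1/800 final | reagent = 100 µM CDP-star substrate | signal = luminescent substrate turnover signal | dosing = one dose, 20 µM | benchmarks = EDTA negative control, DMSO positive control | measure = activation factor | timing = 30 min reaction, room temperature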
TNAP inh hi DEA: TNAP (human) inhibition, high acceptor | P05186 | purified TNAP, CDP-star luminescence, 1 M DEA | inhibition, % at 20 µM | 0.03% of 200,000 active | AID 1135;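 active = over 50% inhibition of tissue-nonspecific alkaline phosphatase at 20 µM in the single-dose screen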
Biofilm kill mix: mixtures killing C. albicans biofilm. C. albicans biofilm persisters + clotrimazole, fluorescence viability; primary screen in compound mixtures of four per well. inhibition, % at 7.6 µM. 0.02% of 120,000 active;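 active = inhibition above 30.3% in the primary screen of four-compound pools, then above 30% when the compound was retested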;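 also: compounds exposed to preformed 24 h biofilms for 48 h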
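Test system: C. albicans biofilms. Buffer or medium: RPMI/MOPS medium, pH 7.0. Timing: 48 h compound exposure at 37 °C. Technique: Alamar Blue fluorescence. Evaluation: percent inhibition of biofilm viability.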
TNAP inh no acc: TNAP (human) inhibition, acceptor-free conditions; P05186; purified TNAP, CDP-star luminescence, 30 min; inhibition, % at 20 µM; 0.26% of 200,000 active;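 active = tissue-nonspecific alkaline phosphatase inhibition above about 50% at 20 µM in the single-dose screen, limit read from the data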
Numbers stand for hits; . = inactive; / = not tested or not shown.

SMILES	TNAP act hiacc	TNAP inh hi DEA	Biofilm kill mix	TNAP inh no acc
O=C(C[n+]1ccc(C(=O)N/N=C/c2ccc(O)cc2)cc1)c1ccccc1	.	.	/	51
Cc1cc(NC(=O)CSc2nnc(-c3ccncc3)n2N)ccc1Br	.	.	/	.
CC(=O)N/C(=C/c1ccc2c(c1)OCO2)C(=O)NCc1ccccc1	.	.	.	67
Cc1nc(SCC(=O)Nc2ccccn2)n[nH]1	.	.	.	.
CN(C)c1ccc(/C=C/c2cccc[n+]2[O-])cc1	/	/	.	/
CC1=CC(C)C(/C=N/N=C(N)N)C(C)C1 (centres undefined)	/	/	.	/
Cc1ccc(SCC(=O)NN2C(=O)c3ccccc3C2=O)cc1	.	.	.	.
CCc1ccc(-c2cc(C(=O)N/N=C/c3c[nH]c4ccccc34)[nH]n2)cc1	.	.	.	.
CC(C)NC[C@@H](O)c1ccc(O)c(O)c1	.	.	.	71
Cc1ccccc1NC(=S)N(Cc1cccnc1)Cc1ccccc1Cl	.	.	.	.
O=C(O)COc1c(F)c(F)c(C(F)(F)F)c(F)c1F	.	.	/	.
CCN=C1SC(CC(=O)NCc2ccccc2)C(=O)N1CC (centres undefined)	.	.	.	.
COc1ccccc1-c1nnc(NC(C)=O)s1	.	.	/	.
O=c1[nH]nc(-c2ccccc2)c2ccccc12	/	/	.	/
Cc1cc(C)nc(N2CCCC(C(=O)NCc3ccccc3F)C2)n1 (centres undefined)	.	.	.	.
O=C(N/N=C/c1ccc(O)c(O)c1)c1ccc(CSc2cccc3cccnc23)cc1	.	.	/	57
O=C(CC(Sc1n[nH]c(-c2ccccc2)n1)c1ccccc1)NCc1ccccc1 (centres undefined)	.	.	.	.
COc1ccc(OC)c(C(=O)CSc2nc3ncccc3[nH]2)c1	.	.	/	63
CCOC(=O)C1=C(C)Nc2nc3ccccc3n2C1c1ccc(O)cc1 (centres undefined)	/	/	.	/
Oc1c(Cl)cc(Cl)c2cccnc12	.	.	43	.
O=C(N/N=C/c1ccccc1Br)C1CC1	.	.	.	.
CCOc1ccc(-c2cc(C(=O)NN)[nH]n2)cc1	.	.	.	67
NC(=S)c1cc2cc(Br)ccc2oc1=O	.	.	.	.
CC(=O)Nc1cc(-c2ccc(Cl)cc2)[nH]n1	.	.	.	88
CCOC(=O)c1cc(-c2ccccc2)n[nH]1	/	/	.	/
SMILES	TNAP act hiacc	TNAP inh hi DEA	Biofilm kill mix	TNAP inh no acc
O=c1[nH]c2cc(Cl)ccc2n1-c1ccccc1	.	.	/	69
CSc1ncccc1C(=O)N1CCCC(CCC(=O)NCc2ccc(F)c(F)c2)C1 (centres undefined)	.	.	.	.
Cc1cc(C(=O)NNc2ccc(C(C)C)cc2)n(C(C)(C)C)n1	/	/	.	/
CCN(Cc1ccccc1)c1ccc(N=Nc2nn(C)c(C)c2[N+](=O)[O-])cc1	.	.	.	.
C/C(=N/OC(=O)c1ccc(C(F)(F)F)cc1)c1oc(C)nc1C	/	/	.	/
Cc1oc(-c2ccc(-c3ccccc3)cc2)nc1CN1CCN(CC(=O)N(C)C)CC1	.	.	.	.
COc1ccc(Cl)cc1NC(=O)CN1CCC(n2nnc3cc(C)ccc32)CC1	2.7	.	/	.
O=C1C2CC=CCC2C(=O)N1c1n[nH]c(Cc2ccccc2)n1 (centres undefined)	.	.	/	96
CCN(CC)c1ccc(N=Nc2nn(C)c(C)c2[N+](=O)[O-])cc1	.	56	.	.
CN(C)c1ccc(/C=C/c2ccc3ccccc3[n+]2C)cc1	.	57	34	57
CCOC(=O)c1cc(NC(=O)Nc2nc3ccccc3s2)c(C)nc1C	.	.	.	58
COc1cc(C(=O)Nc2nc(OC)c(-c3ccccc3)c(OC)n2)cc(OC)c1OC	.	.	/	.
COc1ccc(-c2cc(-c3ccc(OC)cc3)[nH]n2)cc1	.	.	/	66
Cc1ccc(-c2nnn(CCC(=O)NC3CCCC3)n2)cc1	.	.	/	.
COc1cc(OC)c(-c2c3cc(O)c(=O)cc-3oc3cc(O)c(O)cc23)cc1OC	.	.	.	.
COc1cccc(/C=N/NC(=O)c2cnccn2)c1	.	.	.	.
O=C(CSc1n[nH]c(-c2ccc(Cl)cc2Cl)n1)Nc1ccccn1	.	.	/	93
c1ccc(-c2n[nH]c3ccccc23)cc1	.	.	/	90
c1ccc(-c2cn(-c3ccccc3)c3[n+]2CCS3)cc1	.	.	.	.
CC(C)(C)c1ccc(Cn2nc(CC(=O)O)c3ccccc3c2=O)cc1	.	.	.	.
CN=c1scc(-c2ccc([N+](=O)[O-])cc2)n1/N=C/c1ccco1	.	.	.	.
COc1ccc(-n2cc(-c3ccccc3)[nH]c2=S)cc1	.	.	.	.
O=C1C2C3C=CC(C3)C2C(=O)N1c1n[nH]c(CCc2ccccc2)n1 (centres undefined)	.	.	/	68
Nn1c(SCC(=O)Nc2cc(S(=O)(=O)N3CCOCC3)ccc2Cl)nnc1-c1cccnc1	.	.	.	.
CC1(C)CC2(CC(c3ccccc3)c3ccc(O)cc3O2)NC(=S)N1 (centres undefined)	.	.	.	.
SMILES	TNAP act hiacc	TNAP inh hi DEA	Biofilm kill mix	TNAP inh no acc
C/C(N)=C(/C#N)C(=O)CSc1n[nH]c(-c2cccs2)n1	.	.	.	62
O=C(NCCCN1CCOCC1)/C(=C/c1cccnc1)NC(=O)c1ccccc1	.	.	.	.
COc1ccc(-c2nc(SC(CC(=O)NCCO)c3cccs3)n[nH]2)cc1 (centres undefined)	.	.	.	71
CN=c1scc(-c2ccc(F)cc2)n1/N=C/c1ccc(O)c(O)c1	.	.	.	70
CC(=O)N1CCN(c2c(F)c(F)c(C(F)(F)F)c(F)c2F)CC1	.	.	62	.
Nc1ccccc1SCc1cn2ccccc2n1	.	.	.	.
Oc1ccc(C2=Nn3c(nnc3-c3ccco3)SC2)cc1O	.	.	/	91
O=C(Oc1c(Cl)cc(Cl)c2cccnc12)c1ccco1	.	.	/	.
CCOc1ccc(-n2cc(-c3ccc(OC)c(OC)c3)[nH]c2=S)cc1	.	.	.	62
COc1ccc(-c2[nH]ncc2C=O)cc1	.	.	.	70
CC(C)N=C(NS(=O)(=O)NC(=O)c1ccccc1)c1ccccc1	.	.	.	.
C=CCN(CC=C)C(=O)C(=O)c1ccn(-c2c(C)csc2C(=O)OC)c1	.	.	.	.
COc1ccccc1-c1nc(NC(C)=O)n[nH]1	.	.	/	93
COc1cccc(/C=N/NC(=O)c2cc(C34CC5CC(CC(C5)C3)C4)[nH]n2)c1	.	.	/	86
COc1ccccc1NS(=O)(=O)c1ccc(Cl)c(NC(=O)C(C)N2C(=O)c3ccccc3C2=O)c1 (centres undefined)	.	.	.	.
CCOC(=O)C1C(=O)Nc2nc3ccccc3n2C1C(C)C (centres undefined)	.	.	/	92
COc1ccc(-c2cc(C(=O)NN)[nH]n2)cc1	.	.	.	93
CCCCNC(=O)Nc1ncn[nH]1	/	/	.	/
CN(C)c1ccc(/C=C/c2ccc3c4ccccc4ccc3[n+]2-c2ccccc2)cc1	.	69	.	74
